Published values of several laboratories.
Target: Serine/threonine-protein kinase haspin (HASPIN, Homo sapiens, UniProt Q8TF76)
Residues used in one study (Q8TF76 1-798): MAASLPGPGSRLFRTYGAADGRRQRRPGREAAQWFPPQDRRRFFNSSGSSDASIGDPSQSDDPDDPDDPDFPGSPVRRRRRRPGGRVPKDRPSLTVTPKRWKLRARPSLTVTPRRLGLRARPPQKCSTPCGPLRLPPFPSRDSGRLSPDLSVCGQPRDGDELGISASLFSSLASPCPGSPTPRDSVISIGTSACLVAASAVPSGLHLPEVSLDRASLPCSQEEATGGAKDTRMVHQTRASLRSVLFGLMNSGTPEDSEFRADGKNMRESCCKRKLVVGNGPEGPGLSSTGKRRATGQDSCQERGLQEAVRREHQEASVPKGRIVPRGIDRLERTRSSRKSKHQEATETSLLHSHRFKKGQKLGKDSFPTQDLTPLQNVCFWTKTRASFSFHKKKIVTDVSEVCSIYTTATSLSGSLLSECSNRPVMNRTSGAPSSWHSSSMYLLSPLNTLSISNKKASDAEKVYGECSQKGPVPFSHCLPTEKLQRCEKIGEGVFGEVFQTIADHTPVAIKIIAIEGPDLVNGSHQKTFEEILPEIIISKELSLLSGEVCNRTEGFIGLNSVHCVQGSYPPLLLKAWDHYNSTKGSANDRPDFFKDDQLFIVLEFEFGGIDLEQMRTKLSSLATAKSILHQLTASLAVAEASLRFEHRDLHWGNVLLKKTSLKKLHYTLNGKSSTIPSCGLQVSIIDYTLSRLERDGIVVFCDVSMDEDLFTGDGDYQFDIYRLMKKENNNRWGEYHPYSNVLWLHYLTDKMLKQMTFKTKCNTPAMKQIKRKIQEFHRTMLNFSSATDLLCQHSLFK

| SMILES | assay | setting | remaining binding |
| --- | --- | --- | --- |
| COc1cnc(Nc2cccc(S(N)(=O)=O)c2)nc1N1CCN(c2ccccc2)CC1 | binding, competition with immobilised ligand | 1 µM | 82% |
| CN(C)c1nccc(-c2cnn3ncccc23)n1 | binding | 1 µM | 1.5% |
| O=C1NC(c2ccccn2)Sc2ccccc21 (stereo not shown) | cell-free assay, competition with immobilised ligand | 1 µM | 100% |
| Cc1cnc(Nc2ccc(C(=O)N3CCC(N4CCCC4)CC3)cc2)nc1-c1cc2ccccc2s1 | binding, competition with immobilised ligand | 1 µM | 83% |
| COc1cnc(Nc2cccc(S(N)(=O)=O)c2)nc1N1CCN(c2ccccc2)C(=O)C1 | binding, competition with immobilised ligand | 1 µM | 89% |
| FC(F)(F)Oc1cccc(-c2cnc3ccc(-c4ccncc4)nn23)c1 | binding, competition with immobilised ligand | 5 µM | 4.6% |
| O=C(Nc1c[nH]nc1C(=O)NC1CCNCC1)c1cc(F)cc(F)c1 | binding, competition with immobilised ligand | 1 µM | 96% |
| N[C@@H]1CCN(c2nccc(-c3cnn4ncccc34)n2)C1 | binding | 1 µM | 2.5% |
| O=C(NCCCN1CCOCC1)c1ccc(Nc2nccc(-c3cc4ccccc4s3)n2)cc1 | binding, competition with immobilised ligand | 1 µM | 80% |
| Cn1nc(C(F)(F)F)cc1-c1cnc(N2CCc3cc(S(=O)(=O)Nc4c(F)cc(Cl)cc4F)cc(N4CCCC4=O)c32)nc1 | cell-free assay, competition with immobilised ligand | 1 µM | 68% |
| C[C@H]1CCN(c2nccc(-c3cnn4ncccc34)n2)C1 | binding | 1 µM | 2.1% |
| C=CC(=O)N1CCC(C(=O)NCC(=O)N2CCN(c3nc(-c4cnc(N)nc4C(F)F)nc(N4CCOCC4)n3)CC2)CC1 | binding, competition with immobilised ligand | 1 µM | 75% |
| CC1CCCN1c1nccc(-c2cnn3ncccc23)n1 (stereo not shown) | binding | 1 µM | 21% |
| C[C@H](NC(=O)c1cnc2n1[C@](C)(Cc1ccc(C#N)cc1)C(=O)N2c1cc(Cl)c(F)c(Cl)c1)C(=O)NC1(c2ccccn2)CC1 | cell-free assay, competition with immobilised ligand | 1 µM | 100% |
| CN(C)c1ncc(F)c(-c2cnn3ncccc23)n1 | binding | 1 µM | 37% |
| c1cncc(-c2cccc(Nc3nccc(NC4CCCCC4)n3)c2)c1 | binding, competition with immobilised ligand | 10 µM | 23% |
| C[C@H](c1ccnc(Nc2nc3ccc(-c4cc(N(C)C)ncn4)cc3[nH]2)c1)N1CCN(C(=O)CC(F)(F)F)CC1 | cell-free assay, competition with immobilised ligand | 0.1 µM | 100% |
| O=C(c1ccc(Nc2ncc(Cl)c(-c3ccc(Cl)s3)n2)cc1)N1CCC(N2CCCC2)CC1 | binding, competition with immobilised ligand | 1 µM | 39% |
| F[C@@H]1CCN(c2nccc(-c3cnn4ncccc34)n2)C1 | binding | 1 µM | 15% |
| COc1ccc2cc(OCC3(C(=O)O)CN(C(=O)c4ccc(F)cc4)C3)ccc2c1 | cell-free assay, competition with immobilised ligand | 1 µM | 100% |
| c1cnn2ncc(-c3ccnc(N4CCC45COC5)n3)c2c1 | binding | 1 µM | 0.6% |
| CC(=O)N1CCC(c2ccc(C(=O)NC3=NCCN3)cc2C(F)(F)F)CC1 | cell-free assay, competition with immobilised ligand | 1 µM | 78% |
